Results gathered from unrelated publications.
Lines come from different studies, so protocols differ.
Target: Fibroblast growth factor receptor 2 (FGFR2, Homo sapiens, UniProt P21802)

| SMILES | assay | setting | quantity | value |
| --- | --- | --- | --- | --- |
| CCCCC(=O)Nc1ccc(-c2ccc3ncn(CCC)c(=O)c3c2)cn1 | binding, competition with immobilised ligand | 0.5 µM | remaining binding | 86% |
| CO[C@@H]1[C@H](N(C)C(=O)c2ccccc2)C[C@H]2O[C@]1(C)n1c3ccccc3c3c4c(c5c6ccccc6n2c5c31)C(=O)NC4 | enzyme activity, inhibitor | 1 µM | inhibition | 42% |
| CN1CCN(C(=O)c2ccc(NC(=O)Nc3ccc(N(C)c4ccnc(Nc5ccc(CS(C)(=O)=O)cc5)n4)cc3)cc2)CC1 | binding, competition with immobilised ligand | 1 µM | remaining binding | 99% |
| N#Cc1ccc(NC(=O)Nc2ccccc2)cc1 | cell-free assay, competition with immobilised ligand | 25 µM | remaining binding | 100% |
| CC(C)S(=O)(=O)c1ccc2nccc(Nc3ccc4sc(C5CCCC5)nc4c3)c2c1 | enzyme activity, inhibitor | 1 µM | activity vs control | 110% |
| COc1ccc2oc(-c3ccc4nc(N)oc4c3)c/c(=N\c3ccccc3NC(=O)CCN)c2c1 | binding | 1 µM | remaining binding | 95% |
| Cc1ccc(NC(=O)c2ccnc(C(F)(F)F)c2)cc1-c1cc(OCCO)nc(N2CCOCC2)c1 | binding, competition with immobilised ligand | 1 µM | remaining binding | 91% |
| C=CC(=O)N1CCC([C@@H]2CCNc3c(C(N)=O)c(-c4ccc(Oc5ccccc5)cc4)nn32)CC1 | cell-free assay | 1 µM | inhibition | 14% |
| C1=C/COCc2cc(ccc2OCCN2CCCC2)Nc2nccc(n2)-c2cccc(c2)COC/1 | binding | 0.1 µM | remaining binding | 94% |
